For 22 compounds, inhibition and IC50 results are on record in ChEMBL document CHEMBL1138033, “S-alkylated homocysteine derivatives: new inhibitors of human betaine-homocysteine S-methyltransferase” (J Med Chem, 2006).

pIC50: −log10 of the molar value.

Test [1] addresses T1, Betaine--homocysteine S-methyltransferase 1 (Homo sapiens) (UniProt Q93088).
T1 sequence (whole entry): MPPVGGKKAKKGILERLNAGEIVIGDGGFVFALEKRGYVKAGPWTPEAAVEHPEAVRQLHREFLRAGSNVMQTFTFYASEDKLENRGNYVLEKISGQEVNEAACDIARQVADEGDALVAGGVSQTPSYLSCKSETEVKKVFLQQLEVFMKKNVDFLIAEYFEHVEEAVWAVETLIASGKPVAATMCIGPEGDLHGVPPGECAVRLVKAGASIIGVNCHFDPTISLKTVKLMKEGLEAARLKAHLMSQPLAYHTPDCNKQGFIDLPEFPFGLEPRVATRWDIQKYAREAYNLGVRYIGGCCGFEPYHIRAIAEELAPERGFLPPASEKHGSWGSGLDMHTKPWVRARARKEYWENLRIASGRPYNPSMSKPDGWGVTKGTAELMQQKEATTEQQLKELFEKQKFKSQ
As to the kind of experiment: Inhibition of human BHMT at 20 uM. In a few lines: (§1)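 Recombinant human BHMT (0.2 µM) premixed with inhibitor, then 100 µM D,L-homocysteine and 250 µM N-methyl-¹⁴C-betaine (0.05 µCi) added; 50 mM K-phosphate pH 7.5, 10 mM β-mercaptoethanol, 37°C for 30 min. Radiolabel incorporation read against enzyme-free blanks; triplicates, percent relative to no-inhibitor control.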

The target of test [2] is T1, Betaine--homocysteine S-methyltransferase 1 (Homo sapiens). The experiment in a line: Inhibition of human BHMT at 1 uM. The method in brief: as §1
Test [3] has as its target T2, Betaine--homocysteine S-methyltransferase 1 (Homo sapiens, UniProt Q93088).
T2 sequence (Q93088 whole entry): T1 sequence (whole entry)
As to the kind of experiment: Inhibition of human BHMT. The method in brief:
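Recombinant human BHMT (0.2 µM) mixed with inhibitor at ten concentrations, then 1 mM D,L-homocysteine and 2 mM betaine (¹⁴C-methyl labelled, 0.15 µCi) added in 50 mM K-phosphate pH 7.5 with 10 mM β-mercaptoethanol; 30 min at 37°C. Enzyme-free blanks subtracted. IC50 by nonlinear regression; points in duplicate, three independent assays.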

The term inhibition denotes the change of the read-out against control, counted positive when it falls. Low readings indicate a weak effect, high ones a strong effect. Broadly, the pIC50 is the negative decadic logarithm of the IC50, by convention in mol/L. As to `NC(CCSCCSCC(=O)O)C(=O)O` (racemic), the figures for the inhibition in test [1] and in test [2] were 100% and 96.8%, respectively. This compound gave a pIC50 in test [3] of 7.02.

In test [1], `NC(CCSCC(N)C(=O)O)C(=O)O` (stereo not given) came in with an inhibition of 18.8%. With `NC(CCSc1ccc(C(=O)O)cc1)C(=O)O` (racemic), the inhibition came to 98.6% in test [1] and 84.8% in test [2]. In addition, the pIC50 in test [3] was 5.15. With `N[C@@H](CSCCCCC(=O)O)C(=O)O`, in test [1], the inhibition is 0%. Take `NC(CC[S+]([O-])CCCCC(=O)O)C(=O)O` (racemic): the inhibition in test [1] is 97.3%; in test [2], 67.8%. The compound also showed a pIC50 in test [3] of 5.30. Take `COC(=O)C(N)CCSCC(=O)NCP(=O)(O)O` (racemic): in test [1], the inhibition came out at 0%. Consider `NC(CCSCC[S+]([O-])CC(=O)O)C(=O)O` (racemic), for which the inhibition came out at 89.8% in test [1] and 55.3% in test [2]. As for `NC(CCSSCCC(=O)O)C(=O)O` (racemic), the results for the inhibition in test [1] and in test [2] were 30% and 0%, respectively. As to `NC(CCS(=O)(=O)CCCCC(=O)O)C(=O)O` (racemic), the inhibition in test [1] came to 28.8%. Regarding `NC(CCSSCCC(N)C(=O)O)C(=O)O` (stereo not given), in test [1], the inhibition worked out at 0%. `NC(CCSCc1ccc(CC(=O)O)cc1)C(=O)O` (racemic): the inhibition in test [1] was 10.1%. Turning to `NC(CCSc1cccc(C(=O)O)c1)C(=O)O` (racemic), the inhibition in test [1] was found to be 12.8%. Consider `NC(CC[S+]([O-])CC(N)C(=O)O)C(=O)O` (stereo not given), for which the inhibition in test [1] was found to be 9.5%. In the case of `NC(CCSCC(=O)NCP(=O)(O)O)C(=O)O` (racemic), the inhibition in test [1] is 8.8%. For the compound `NC(CCSc1ccccc1C(=O)O)C(=O)O` (racemic), the inhibition in test [1] was 42.5%. As to `NC(CCSCCCCP(=O)(O)O)C(=O)O` (racemic), the inhibition turned out to be 97.8% in test [1] and 74% in test [2]. Further, the negative logarithm of the IC50 (pIC50) in test [3] was 5.24. In turn, `C=CCSCCC(N)C(=O)O` (racemic) had an inhibition in test [1] of 0%. In the case of `NC(CCSCCCCCC(=O)O)C(=O)O` (racemic), the inhibition in test [1] was determined as 100%; in test [2] it was 99.9%. Further, the pIC50 in test [3] was 6.70. As for `CSCSCCC(N)C(=O)O` (racemic), the inhibition in test [1] came out at 20.5%. In turn, `NC(CCSCCCC(=O)O)C(=O)O` (racemic) registered an inhibition in test [1] of 20.1%.

`NC(CCSCCCCC(=O)O)C(=O)O` (racemic): the inhibition in test [1] is 100%; in test [2], 98.3%. The compound `NC(CCSCCOCP(=O)(O)O)C(=O)O` (racemic) had an inhibition in test [1] of 25.5%.
